Results from different studies.
Each line is one published result; the experiments were not run side by side.
Target: Mitogen-activated protein kinase kinase kinase kinase 5 (MAP4K5, Homo sapiens, UniProt Q9Y4K4)

test	system	setting	quantity	value	SMILES
cell-free assay		0.5 µM	remaining signal	89.5%	O=C1NC(=O)c2cc(Nc3ccc(F)cc3)c(Nc3ccc(F)cc3)cc21
enzyme activity, inhibitor		23.5 nM	remaining activity	69%	Cc1ccc(C(=O)Nc2ccc(CN3CCN(C)CC3)c(C(F)(F)F)c2)cc1C#Cc1cnc2cccnn12
cell-free assay, competition with immobilised ligand		0.1 µM	remaining binding	83.4%	Cc1cc(C)c(-n2ccn3nc(-c4cccnc4)cc23)cc1NC(=O)c1cc(C#N)cc(S(F)(F)(F)(F)F)c1
enzyme activity, inhibitor, radiometric		1 µM	inhibition	89%	CNC(=O)c1cc2c(Oc3ccc(NC(=O)C4(C(=O)Nc5ccc(F)cc5)CC4)cc3)ccnc2cc1OC
binding		1 µM	remaining binding	100%	CN(C)c1nccc(-c2cnc3ncccn23)n1
cell-free assay, competition with immobilised ligand		1 µM	remaining binding	100%	CNCc1ccccc1-c1csc([C@H](C)Nc2nc(C)nc3cc(OC)c(OC)cc23)c1
enzyme activity, inhibitor		5 µM	remaining activity	99.1%	O=C(Nc1cnn(-c2csc(C(=O)NC3COC3)c2)c1)Nc1ccccc1Cl
cell-free assay, competition with immobilised ligand		1 µM	remaining binding	88%	CO[C@@H](C)c1c(Nc2ccc([C@H](N(C)C(=O)C3CCS(=O)(=O)CC3)C(F)(F)F)cc2)cnc2cc(Cl)nn12
cell-free assay		0.5 µM	remaining signal	7.61%	N#CCCc1ccc2c(c1)-c1[nH]c3ccc([N+](=O)[O-])cc3c1CC(=O)N2
enzyme activity, inhibitor, radiometric		1 µM	remaining activity	90%	CC(C)(C)c1nc(-c2cccc(NS(=O)(=O)c3c(F)cccc3F)c2F)c(-c2ccnc(N)n2)s1
enzyme activity, inhibitor		1 µM	inhibition	-2%	COc1cc2ncnc(Nc3ccc(Oc4ccccc4)c(C)c3C)c2cc1OC
cell-free assay, competition with immobilised ligand		1 µM	remaining binding	98%	CS(=O)(=O)c1cc(C2(NC(=O)c3cncc4c3cnn4-c3ccc(F)cc3)CC2)ccn1
enzyme activity, inhibitor, radiometric		1 µM	activity vs control	110%	FC(F)(F)Oc1cccc(-c2cnc3ccc(-c4ccncc4)nn23)c1
cell-free assay, competition with immobilised ligand		1 µM	remaining binding	100%	Cc1cc(NC(=O)c2cccc(S(F)(F)(F)(F)F)c2)cc(-n2ccn3nc(-c4cccnc4)cc23)c1
enzyme activity, inhibitor		1 µM	activity vs control	7%	Cc1ccc(C(=O)NCc2ccsc2)cc1C#Cc1cn(C(C)C)c2ncnc(N)c12
enzyme activity, inhibitor		1 µM	inhibition	4%	CN1CC(Oc2cnc(C#N)cc2-c2ccn3nc(NC(=O)C4CC4)cc3c2)C1
cell-free assay		0.5 µM	remaining signal	101%	Clc1ccc(Nc2nnc(Cc3ccncc3)c3ccccc23)cc1
target engagement in cells, inhibitor, chemoproteomics	A-375	0.5 µM	inhibition	-0.264%	CCN1CCN(Cc2ccc(NC(=O)c3ccc(C)c(Oc4ccnc5[nH]ccc45)c3)cc2C(F)(F)F)CC1
